Columns and labels:
[1] = Inhibition of bacterial NDM1 expressed in Escherichia coli BL21(DE3) using cefazolin as substrate by spectrometric method; set-up: species or system Bacteria
Summary of the method: (§1)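 Purified enzymes, overexpressed and purified by earlier methods, assayed under steady-state conditions by UV spectrometry in 50 mM Tris, pH 7.0. Substrate for NDM-1, VIM-2 and L1 was cefazolin (50 µM), read at 262 nm. Substrate for ImiS was imipenem (60 µM), read at 300 nm. Inhibitor varied 0–50 µM; IC50 is the concentration giving 50% loss of activity.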

[2] = Inhibition of bacterial ImiS expressed in Escherichia coli BL21(DE3) using imipenem as substrate by spectrometric method; set-up: species or system Bacteria; summary of the method: as §1
[3] = Inhibition of bacterial L1 expressed in Escherichia coli BL21(DE3) using cefazolin as substrate by spectrometric method; set-up: species or system Bacteria; summary of the method: as §1
Bacteria [4] = assay: Inhibition of bacterial VIM2 expressed in Escherichia coli BL21(DE3) at 50 uM using cefazolin as substrate by spectrometric method relative to control
[5] = Stability of the compound in pH 6 to 6.5 MES buffer at 50 uM after 24 hrs by UV-Vis spectra analysis; assay type: physicochemical; conditions: pH 6, 24 h
Summary of the method: (§2)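 Compound at 50 µM held in MES (pH 5.5, 6.0, 6.5), in Tris (pH 7.0–8.5), or in Tris pH 7.0 containing L1. Absorbance change at 401 nm followed over 24 h.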

[6] = Stability of the compound in pH 7 Tris buffer at 50 uM after 24 hrs by UV-Vis spectra analysis; assay type: physicochemical; conditions: pH 7, 24 h; summary of the method: as §2
[7] = Stability of the compound in pH 7 Tris buffer at 50 uM after 24 hrs in presence of bacterial L1 by UV-Vis spectra analysis; assay type: ADME; conditions: pH 7, 24 h; summary of the method: as §2
Bacteria [8] = assay: Inhibition of bacterial NDM1 expressed in Escherichia coli DH10B assessed as potentiation of cefazolin-induced antibacterial activity by measuring cefazolin MIC at 32 ug/ml after 16 hrs by broth micro-dilution method (reference value: 8 ug/ml)
Bacteria [9] = assay: Inhibition of bacterial VIM2 expressed in Escherichia coli DH10B assessed as potentiation of cefazolin-induced antibacterial activity by measuring cefazolin MIC at 32 ug/ml after 16 hrs by broth micro-dilution method (reference value: 512 ug/ml)
Bacteria [10] = assay: Inhibition of bacterial ImiS expressed in Escherichia coli DH10B assessed as potentiation of imipenem-induced antibacterial activity by measuring imipenem MIC at 32 ug/ml after 16 hrs by broth micro-dilution method (reference value: 2 ug/ml)
Bacteria [11] = assay: Inhibition of bacterial L1 expressed in Escherichia coli DH10B assessed as potentiation of cefazolin-induced antibacterial activity by measuring cefazolin MIC at 32 ug/ml after 16 hrs by broth micro-dilution method (reference value: 32 ug/ml)
Summary of the method: (§3)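 Dose-dependent cefazolin MIC assay against E. coli DH10B expressing L1 from a pBCSK plasmid, with varied inhibitor doses up to 256 µg/mL. Fold decrease in MIC was taken relative to cefazolin alone. Medium pH was monitored during the assay.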

Bacteria [12] = assay: Inhibition of bacterial L1 expressed in Escherichia coli DH10B assessed as potentiation of cefazolin-induced antibacterial activity by measuring fold reduction in cefazolin MIC at 32 ug/ml after 16 hrs by broth micro-dilution method relative to cefazolin alone; summary of the method: as §3
Bacteria [13] = assay: Inhibition of bacterial NDM1 expressed in Escherichia coli DH10B assessed as potentiation of cefazolin-induced antibacterial activity by measuring fold reduction in cefazolin MIC at 32 ug/ml after 16 hrs by broth micro-dilution method relative to cefazolin alone
[14] = Inhibition of bacterial VIM2 expressed in Escherichia coli BL21(DE3) using cefazolin as substrate by spectrometric method; set-up: species or system Bacteria; summary of the method: as §1
Bacteria [15] = assay: Inhibition of bacterial NDM1 expressed in Escherichia coli BL21(DE3) at 20 uM using cefazolin as substrate by spectrometric method relative to control
Bacteria [16] = assay: Inhibition of bacterial VIM2 expressed in Escherichia coli BL21(DE3) at 4 uM using cefazolin as substrate by spectrometric method relative to control
Bacteria [17] = assay: Inhibition of bacterial ImiS expressed in Escherichia coli BL21(DE3) at 40 uM using imipenem as substrate by spectrometric method relative to control
Bacteria [18] = assay: Inhibition of bacterial L1 expressed in Escherichia coli BL21(DE3) at 0.8 uM using cefazolin as substrate by spectrometric method relative to control
Bacteria [19] = assay: Inhibition of bacterial VIM2 expressed in Escherichia coli DH10B assessed as potentiation of cefazolin-induced antibacterial activity by measuring fold reduction in cefazolin MIC at 32 ug/ml after 16 hrs by broth micro-dilution method relative to cefazolin alone
[20] = Cytotoxicity against mouse L929 cells assessed as cell viability up to 200 uM after 48 hrs by CCK8 assay relative to control; assay type: cell-based; conditions: read-out: Activity
Summary of the method: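 Mouse fibroblast L929 cells exposed to inhibitors at 12.5, 25, 50, 100, 200 and 400 µM working concentrations; percentage of cells maintaining viability measured.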

Bacteria [21] = assay: Inhibition of bacterial L1 expressed in Escherichia coli DH10B assessed as potentiation of cefazolin-induced antibacterial activity by measuring cefazolin MIC at 16 ug/ml after 16 hrs by broth micro-dilution method (reference value: 32 ug/ml); summary of the method: as §3
Bacteria [22] = assay: Inhibition of bacterial L1 expressed in Escherichia coli DH10B assessed as potentiation of cefazolin-induced antibacterial activity by measuring cefazolin MIC at 64 ug/ml after 16 hrs by broth micro-dilution method (reference value: 32 ug/ml); summary of the method: as §3
Bacteria [23] = assay: Inhibition of bacterial L1 expressed in Escherichia coli DH10B assessed as potentiation of cefazolin-induced antibacterial activity by measuring cefazolin MIC at 128 ug/ml after 16 hrs by broth micro-dilution method (reference value: 32 ug/ml); summary of the method: as §3
Bacteria [24] = assay: Inhibition of bacterial L1 expressed in Escherichia coli DH10B assessed as potentiation of cefazolin-induced antibacterial activity by measuring cefazolin MIC at 256 ug/ml after 16 hrs by broth micro-dilution method (reference value: 32 ug/ml); summary of the method: as §3
Bacteria [25] = assay: Inhibition of bacterial L1 expressed in Escherichia coli DH10B assessed as potentiation of cefazolin-induced antibacterial activity by measuring fold reduction in cefazolin MIC at 256 ug/ml after 16 hrs by broth micro-dilution method relative to cefazolin alone; summary of the method: as §3
Escherichia coli [26] = assay: Toxicity against Escherichia coli DH10B up to 256 ug/ml after 16 hrs by broth micro-dilution method; assay type: organism-based, K-12 substr. DH10B; conditions: in vivo
Summary of the method: (§4)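 Compounds alone, at the same doses used in the MIC potentiation assays, tested for antibacterial effect against E. coli with and without MβL expression.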

Escherichia coli [27] = assay: Toxicity against Escherichia coli DH10B expressing bacterial L1 up to 256 ug/ml after 16 hrs by broth micro-dilution method; assay type: organism-based, K-12 substr. DH10B; conditions: in vivo; summary of the method: as §4
Bacteria [28] = assay: Inhibition of bacterial L1 expressed in Escherichia coli DH10B assessed as potentiation of cefazolin-induced antibacterial activity by measuring decrease in cefazolin MIC after 16 hrs by broth micro-dilution method; summary of the method: as §3

Row | IC50 [1] [µM] | IC50 [2] [µM] | IC50 [3] [µM] | MIC (Bacteria [8]) [µg/mL] | MIC (Bacteria [9]) [µg/mL] | MIC (Bacteria [10]) [µg/mL] | MIC (Bacteria [11]) [µg/mL] | fold change (FC) (Bacteria [12]) | fold change (FC) (Bacteria [13]) | IC50 [14] [µM] | fold change (FC) (Bacteria [19]) | MIC (Bacteria [21]) [µg/mL] | MIC (Bacteria [22]) [µg/mL] | MIC (Bacteria [23]) [µg/mL] | MIC (Bacteria [24]) [µg/mL] | fold change (FC) (Bacteria [25]) | inhibition (Bacteria [28]) | Compound | viability at 48 h [20] [%] | Activity (Escherichia coli [26]) | Activity (Escherichia coli [27]) | other results
1 | 12 | 15 | 0.31 | 2 | > 512 | 0.5 | 4 | 8 | 4 to 8 |  |  |  |  |  |  |  |  | COc1ccc(/C=C2\SC(=S)N(c3ccc(C(=O)O)cc3)C2=O)cc1 |  |  |  | inhibition (Bacteria [4]): < 50%; Stability [5]: Stable; Stability [6]: Stable; Stability [7]: Stable
2 | 1.31 | 3 | 0.05 | 4 | 128 | 1 | 4 | 8 |  | 0.19 | 4 | 16 | 4 | 2 | 2 | 16 | Dose-dependent effect | O=C(O)c1ccc(N2C(=O)/C(=C/c3ccccc3[N+](=O)[O-])SC2=S)cc1 | 80 | Non-Toxic | Non-Toxic | inhibition (Bacteria [15]): > 95%; inhibition (Bacteria [16]): > 95%; inhibition (Bacteria [17]): > 95%; inhibition (Bacteria [18]): > 95%
3 | 6.7 | 15.9 | 0.02 | 1 | 128 | 1 | 4 | 8 | 4 to 8 | 3.9 | 4 | 8 | 2 | 2 | 1 | 32 | Dose-dependent effect | O=C(O)c1ccc(N2C(=O)/C(=C/c3ccc([N+](=O)[O-])cc3[N+](=O)[O-])SC2=S)cc1 | > 80 | Non-Toxic | Non-Toxic | 
